Measured values gathered from unrelated publications.
Lines come from different studies, so protocols differ.
Target: Tyrosine-protein kinase receptor Tie-1 (TIE1, Homo sapiens, UniProt P35590)

`O=C(Nc1c[nH]nc1C(=O)NC1CCNCC1)c1cc(F)cc(F)c1` has a remaining binding of 100% (binding; competition with immobilised ligand; 1 µM).
With `CC1CCCN1c1nccc(-c2cnn3ncccc23)n1` (stereo not shown) the remaining binding was 100% (binding; 1 µM).
`CCN1CCN(Cc2ccc(C(=O)Nc3ccc(C)c(Oc4ccc5c(c4)CC(=O)N5)c3)cc2C(F)(F)F)CC1` has a remaining binding of 79% (binding; competition with immobilised ligand; 1 µM).
For `CN(C)c1nccc(-c2cnn3ncccc23)n1`, the remaining binding was 100% (binding; 1 µM).
The remaining binding of `O=C(NCCCN1CCOCC1)c1ccc(Nc2ncc(Cl)c(-c3ccc(Cl)s3)n2)cc1` is reported as 44% (binding; competition with immobilised ligand; 1 µM).
`CS(=O)(=O)NCC[C@H](NC(=O)c1cncc2c1cnn2-c1ccc(F)cc1)c1ccnc(S(C)(=O)=O)c1` has a remaining binding of 100% (cell-free assay; competition with immobilised ligand; 1 µM).
`CN(C)c1nccc(-c2cnc3ncccn23)n1` has a remaining binding of 83% (binding; 1 µM).
With `Cc1cnc(Nc2ccc(C(=O)N3CCC(N4CCCC4)CC3)cc2)nc1-c1cc2ccccc2s1` the remaining binding was 10% (binding; competition with immobilised ligand; 1 µM).
For `Cc1cnn2ncc(-c3ccnc(N(C)C)n3)c2c1`, the remaining binding was 98% (binding; 1 µM).
`FC(F)(F)Oc1cccc(-c2cnc3ccc(-c4ccncc4)nn23)c1` has a remaining binding of 84% (cell-free assay; competition with immobilised ligand; 5 µM).
With `CCS(=O)(=O)c1cc2cc(C[C@](O)(CC(C)(C)c3ccc(F)cc3C(N)=O)C(F)(F)F)[nH]c2cn1` the remaining binding was 100% (cell-free assay; competition with immobilised ligand; 1 µM).
For `C=CC(=O)N1CCC(C(=O)NCC(=O)N2CCN(c3nc(-c4cnc(N)nc4C(F)F)nc(N4CCOCC4)n3)CC2)CC1`, the remaining binding was 100% (binding; competition with immobilised ligand; 1 µM).
For `Cc1noc([C@H]2C[C@@H](c3ccc(C(F)(F)F)cc3)CN(C(=O)N3CCS(=O)(=O)C3)C2)n1`, the remaining binding was 89% (cell-free assay; competition with immobilised ligand; 1 µM).
With `C[C@@H](c1ccc(-n2cnc3c(N)ncnc32)cc1)N1CCc2nn(C)c(Cc3ccccc3)c2C1=O` the remaining binding was 84% (binding; competition with immobilised ligand; 0.1 µM).
`CNCc1ccccc1-c1csc([C@H](C)Nc2nc(C)nc3cc(OC)c(OC)cc23)c1` has a remaining binding of 100% (cell-free assay; competition with immobilised ligand; 1 µM).
With `N[C@@H]1CCN(c2nccc(-c3cnn4ncccc34)n2)C1` the remaining binding was 100% (binding; 1 µM).
The remaining binding of `C[C@H](NC(=O)c1cnc2n1[C@](C)(Cc1ccc(C#N)cc1)C(=O)N2c1cc(Cl)c(F)c(Cl)c1)C(=O)NC1(c2ccccn2)CC1` is reported as 100% (cell-free assay; competition with immobilised ligand; 1 µM).
`O=C(c1ccc(Nc2ncc(Cl)c(-c3ccc(Cl)s3)n2)cc1)N1CCC(N2CCCC2)CC1` gave a remaining binding of 18% (binding; competition with immobilised ligand; 1 µM).
`C[C@@H](c1cccc(C#N)c1)n1cc(Cl)cc(C(N)=O)c1=N` gave a remaining binding of 87% (cell-free assay; competition with immobilised ligand; 1 µM).
`C[C@H]1CCN(c2nccc(-c3cnn4ncccc34)n2)C1` gave a remaining binding of 75% (binding; 1 µM).
For `O=S(=O)(NC1CCC(c2cc(F)ccc2F)(S(=O)(=O)c2ccc(Cl)cc2)CC1)C(F)(F)F` (stereo not shown), the remaining binding was 100% (cell-free assay; competition with immobilised ligand; 1 µM).
The remaining binding of `COc1cnc(Nc2cccc(S(N)(=O)=O)c2)nc1N1CCN(c2ccccc2)CC1` is reported as 99% (binding; competition with immobilised ligand; 1 µM).
